Where “and” joins values, the source holds several entries; their conditions need not be identical. Equal values may be shown once.
Test system: Fibroblast
Assay: Multiplex assay against human fibroblast
Type: toxicity, cell-based
In short: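 Phenotypes for tubulin, mitochondrial mass and membrane permeability are expressed as per cents of healthy-nucleus cells. Cells were stained live at seeding with Hoechst33342, BioTracker Green Microtubule Cytoskeleton Dye, MitoTracker Red and Annexin V Alexa Fluor 680, then imaged after compound addition on a CQ1 microscope at 37°C and 5% CO2. Machine-learning gating in CellPathfinder separated Hoechst high-intensity objects from normal cells, divided normal cells by nuclear state (healthy, pyknosed, fragmented) and divided pyknosed cells into mitotic or apoptotic.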

[1] = 12 h, 1 µM, compound concentration 1 uM, replicate 1
[2] = 12 h, 1 µM, compound concentration 1 uM, replicate 2
[3] = 12 h, 10 µM, compound concentration 10 uM, replicate 1
[4] = 12 h, 10 µM, compound concentration 10 uM, replicate 2
[5] = 24 h, 1 µM, compound concentration 1 uM, replicate 1
[6] = 24 h, 1 µM, compound concentration 1 uM, replicate 2
[7] = 24 h, 10 µM, compound concentration 10 uM, replicate 1
[8] = 24 h, 10 µM, compound concentration 10 uM, replicate 2
[9] = 48 h, 10 µM, compound concentration 10 uM, replicate 1
[10] = 48 h, 10 µM, compound concentration 10 uM, replicate 2

C[C@@]1(C(=O)Nc2ccc(F)nc2)CCCN1c1nc(Nc2cc(C3CC3)n[nH]2)c2cccn2n1 [BMS-754807]
Population Apoptotic (%) [1]: 63% | Population Fragmented Nuclei (%) [1]: 36% | Population Healthy Nuclei (%) [1]: 50% | Population Hoechst High Intensity Objects (%) [1]: 10% | Population Membrane Permeable-Phenotype (%) [1]: 18% | Population Mitochondria Different-Phenotype (%) [1]: 13% | Population Mitotic Cells (%) [1]: 36% | Population Normal (%) [1]: 89% | Population Pyknosed Nuclei (%) [1]: 13% | Population Tubulin-Different-Phenotype (%) [1]: 69% | Total Cell Count [1]: 257 | Population Apoptotic (%) [2]: 66% | Population Fragmented Nuclei (%) [2]: 75% | Population Healthy Nuclei (%) [2]: 16% | Population Hoechst High Intensity Objects (%) [2]: 28% | Population Membrane Permeable-Phenotype (%) [2]: 50% | Population Mitochondria Different-Phenotype (%) [2]: 33% | Population Mitotic Cells (%) [2]: 33% | Population Normal (%) [2]: 71% | Population Pyknosed Nuclei (%) [2]: 8% | Population Tubulin-Different-Phenotype (%) [2]: 66% | Total Cell Count [2]: 52 | Population Apoptotic (%) [3]: 63% and 78% | Population Fragmented Nuclei (%) [3]: 22% and 25% | Population Healthy Nuclei (%) [3]: 42% | Population Hoechst High Intensity Objects (%) [3]: 16% and 15% | Population Mitotic Cells (%) [3]: 36% and 21% | Population Normal (%) [3]: 84% | Population Pyknosed Nuclei (%) [3]: 34% and 16% | Total Cell Count [3]: 75 and 165 | Population Apoptotic (%) [4]: 80% and 33% | Population Healthy Nuclei (%) [4]: 37% and 58% | Population Hoechst High Intensity Objects (%) [4]: 29% and 13% | Population Membrane Permeable-Phenotype (%) [4]: 17% and 22% | Population Normal (%) [4]: 70% and 86% | Total Cell Count [4]: 87 and 53 | Population Apoptotic (%) [5]: 63% | Population Fragmented Nuclei (%) [5]: 27% | Population Healthy Nuclei (%) [5]: 55% | Population Hoechst High Intensity Objects (%) [5]: 9% | Population Membrane Permeable-Phenotype (%) [5]: 10% | Population Mitochondria Different-Phenotype (%) [5]: 26% | Population Mitotic Cells (%) [5]: 36% | Population Normal (%) [5]: 90% | Population Pyknosed Nuclei (%) [5]: 16% | Population Tubulin-Different-Phenotype (%) [5]: 70% | Total Cell Count [5]: 219 | Population Apoptotic (%) [6]: 75% | Population Fragmented Nuclei (%) [6]: 65% | Population Healthy Nuclei (%) [6]: 19% | Population Hoechst High Intensity Objects (%) [6]: 40% | Population Membrane Permeable-Phenotype (%) [6]: 40% | Population Mitochondria Different-Phenotype (%) [6]: 40% | Population Mitotic Cells (%) [6]: 25% | Population Normal (%) [6]: 59% | Population Pyknosed Nuclei (%) [6]: 15% | Population Tubulin-Different-Phenotype (%) [6]: 60% | Total Cell Count [6]: 44 | Population Apoptotic (%) [7]: 41% and 63% | Population Fragmented Nuclei (%) [7]: 26% and 20% | Population Healthy Nuclei (%) [7]: 53% and 63% | Population Hoechst High Intensity Objects (%) [7]: 21% and 13% | Population Membrane Permeable-Phenotype (%) [7]: 35% and 15% | Population Mitotic Cells (%) [7]: 58% and 36% | Population Normal (%) [7]: 78% and 86% | Population Pyknosed Nuclei (%) [7]: 19% and 15% | Total Cell Count [7]: 80 and 166 | Population Apoptotic (%) [8]: 60% and 37% | Population Healthy Nuclei (%) [8]: 28% and 47% | Population Mitochondria Different-Phenotype (%) [8]: 25% and 59% | Population Mitotic Cells (%) [8]: 40% and 62% | Population Normal (%) [8]: 68% and 90% | Total Cell Count [8]: 83 and 51 | Population Apoptotic (%) [9]: 92% | Population Fragmented Nuclei (%) [9]: 35% | Population Healthy Nuclei (%) [9]: 39% | Population Hoechst High Intensity Objects (%) [9]: 27% | Population Membrane Permeable-Phenotype (%) [9]: 23% | Population Mitochondria Different-Phenotype (%) [9]: 28% | Population Mitotic Cells (%) [9]: 7% | Population Normal (%) [9]: 72% | Population Pyknosed Nuclei (%) [9]: 24% | Population Tubulin-Different-Phenotype (%) [9]: 85% | Total Cell Count [9]: 73 | Population Apoptotic (%) [10]: 70% | Population Fragmented Nuclei (%) [10]: 27% | Population Healthy Nuclei (%) [10]: 56% | Population Hoechst High Intensity Objects (%) [10]: 9% | Population Membrane Permeable-Phenotype (%) [10]: 24% | Population Mitochondria Different-Phenotype (%) [10]: 43% | Population Mitotic Cells (%) [10]: 30% | Population Normal (%) [10]: 90% | Population Pyknosed Nuclei (%) [10]: 15% | Population Tubulin-Different-Phenotype (%) [10]: 100% | Total Cell Count [10]: 72

O=C(NCCN1CCOCC1)c1ccc2c(c1)C(=O)c1ccc(Nc3ccc(F)c(NC(=O)c4ccccc4)c3)cc1CC2 [FS-694]
Population Apoptotic (%) [3]: 65% and 38% | Population Fragmented Nuclei (%) [3]: 35% and 51% | Population Healthy Nuclei (%) [3]: 49% and 32% | Population Mitotic Cells (%) [3]: 34% and 61% | Population Normal (%) [3]: 81% and 29% | Population Pyknosed Nuclei (%) [3]: 14% | Population Tubulin-Different-Phenotype (%) [3]: 20% and 24% | Total Cell Count [3]: 371 and 970 | Population Apoptotic (%) [4]: 72% and 68% | Population Fragmented Nuclei (%) [4]: 57% | Population Healthy Nuclei (%) [4]: 27% and 29% | Population Hoechst High Intensity Objects (%) [4]: 44% and 82% | Population Membrane Permeable-Phenotype (%) [4]: 21% and 20% | Population Mitochondria Different-Phenotype (%) [4]: 15% and 0% | Population Mitotic Cells (%) [4]: 27% and 31% | Population Pyknosed Nuclei (%) [4]: 15% and 13% | Population Apoptotic (%) [7]: 44% and 59% | Population Fragmented Nuclei (%) [7]: 50% and 35% | Population Healthy Nuclei (%) [7]: 36% and 50% | Population Membrane Permeable-Phenotype (%) [7]: 8% | Population Mitochondria Different-Phenotype (%) [7]: 13% and 7% | Population Mitotic Cells (%) [7]: 55% and 40% | Population Normal (%) [7]: 34% and 80% | Population Pyknosed Nuclei (%) [7]: 13% and 14% | Population Tubulin-Different-Phenotype (%) [7]: 25% and 24% | Total Cell Count [7]: 927 and 391 | Population Apoptotic (%) [8]: 80% and 55% | Population Fragmented Nuclei (%) [8]: 43% and 57% | Population Healthy Nuclei (%) [8]: 40% and 27% | Population Hoechst High Intensity Objects (%) [8]: 50% and 77% | Population Membrane Permeable-Phenotype (%) [8]: 16% and 15% | Population Mitochondria Different-Phenotype (%) [8]: 20% and 0% | Population Mitotic Cells (%) [8]: 20% and 44% | Population Normal (%) [8]: 50% and 22% | Population Pyknosed Nuclei (%) [8]: 16% and 15% | Population Tubulin-Different-Phenotype (%) [8]: 20% and 9%
